High-throughput results deposited in PubChem BioAssay by several laboratories.
HKDC1 inhibitor: blocks human hexokinase HKDC1 activity; Q2TB90; recombinant HKDC1, G6PDH/diaphorase resazurin coupled fluorescence; inhibition, % at 20 µM; 0.16% of 340,000 active; AID 493160;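 active means inhibition above about 35% when tested at 20 µM, limit read from the data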;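 further: plate controls were DMSO wells with enzyme for no effect and DMSO wells lacking enzyme for full effect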
Target sequence (Q2TB90 whole entry, looked up): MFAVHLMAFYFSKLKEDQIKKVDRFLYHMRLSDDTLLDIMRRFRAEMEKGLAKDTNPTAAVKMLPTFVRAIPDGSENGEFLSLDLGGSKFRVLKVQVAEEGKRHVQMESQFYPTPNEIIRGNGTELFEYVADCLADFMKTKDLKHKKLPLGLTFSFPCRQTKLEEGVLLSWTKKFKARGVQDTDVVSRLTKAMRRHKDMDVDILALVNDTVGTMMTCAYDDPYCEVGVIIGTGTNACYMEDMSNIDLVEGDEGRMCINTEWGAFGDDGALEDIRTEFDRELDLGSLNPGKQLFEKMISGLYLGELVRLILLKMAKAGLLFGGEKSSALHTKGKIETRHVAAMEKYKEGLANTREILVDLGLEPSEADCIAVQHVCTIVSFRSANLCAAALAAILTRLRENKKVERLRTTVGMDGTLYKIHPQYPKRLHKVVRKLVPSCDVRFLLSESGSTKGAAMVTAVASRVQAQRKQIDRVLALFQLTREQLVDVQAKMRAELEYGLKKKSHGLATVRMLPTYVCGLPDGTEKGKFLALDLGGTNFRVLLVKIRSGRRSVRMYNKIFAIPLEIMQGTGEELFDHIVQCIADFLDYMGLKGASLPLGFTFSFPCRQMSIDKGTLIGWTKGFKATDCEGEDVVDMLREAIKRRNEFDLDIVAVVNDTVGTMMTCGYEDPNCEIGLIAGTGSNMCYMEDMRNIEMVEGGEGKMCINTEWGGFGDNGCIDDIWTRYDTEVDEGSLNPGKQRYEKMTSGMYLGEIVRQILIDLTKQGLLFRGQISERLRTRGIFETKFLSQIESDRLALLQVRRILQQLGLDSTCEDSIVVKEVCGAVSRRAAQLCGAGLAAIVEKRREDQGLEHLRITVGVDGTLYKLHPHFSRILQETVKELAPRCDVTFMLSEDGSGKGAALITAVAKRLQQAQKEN
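Assay system: recombinant HKDC1 hexokinase; detection: coupled resazurin fluorescence, excitation 525 nm, emission 613 nm; benchmarks: DMSO-plus-enzyme-mix negative control, buffer-substituted positive control; compound dosing: single 20 µM dose; schedule: 90 min at room temperature in dark; also added: glucose plus 1 mM ATP as hexokinase substrates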
G6PDH counter: L. mesenteroides G6PDH inhibition counter-screen. inhibition, % at 5 µM. 0.12% of 200,000 active. Purified L. mesenteroides G6PDH, diaphorase/resazurin coupled fluorescence, 45 min; in the data active means inhibition above about 50%
Tb hexokinase: blocks Trypanosoma brucei hexokinase 1 activity; recombinant TbHK1, G6PDH-coupled NADH A340; inhibition, % at 10 µM; 0.11% of 220,000 active;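 active means inhibition of 50% or more in the single-dose primary screen; inactive means inhibition below 50%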
PfGluPho inh: PfG6PD (Plasmodium falciparum) enzyme inhibition | PfGluPho enzyme, NADPH resazurin-diaphorase fluorescence | 0.78% of 350,000 active | inhibition, % at 20 µM;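 active means inhibition reaching at least a set limit at 20 µM in the primary screen, cut at about 59% in these data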;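 further: 0% = DMSO wells with substrate and 100% = DMSO wells lacking glucose-6-phosphate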
Diaph inh CS: counter-screen for diaphorase-based assays: diaphorase inhibitors and chemical oxidizers; diaphorase resazurin-to-resorufin fluorescence, NADH, 16 min; bacterial (C. kluyveri) enzyme, not human; AID 1217; inhibition, % at 20 µM; 0.69% of 190,000 active;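 active means primary screen inhibition at 20 µM above a set limit, cut at about 50% in these data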;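 further: plate controls were DMSO with full reaction for no effect and wells lacking NADH for full effect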
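System: Diaphorase enzyme from Clostridium kluyveri | Amount: Enzyme working solution with 0.14 U/mL diaphorase | Benchmarks: No-NADH positive control and DMSO neutral control | Signal: Fluorescence of resorufin formed from resazurin, Ex 544/Em 590 nm | Schedule: 16-min room-temperature incubation before reading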
PfGluPho conf: PfG6PD inhibition, single-dose confirmed. shares compounds with PfGluPho inh. recombinant PfGluPho, NADPH-diaphorase-resazurin fluorescence. inhibition, % at 20 µM. 34% of 2,400 active. AID 504753;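 active means inhibition of at least 50% at 20 µM in any single replicate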;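 further: 0% = DMSO with substrate and 100% = DMSO lacking glucose-6-phosphate substrate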
Diaph ctr 10uM: diaphorase inhibition or oxidation at 10 uM NADPH | diaphorase-coupled resazurin reduction, fluorescence, NADPH 10 uM | shares compounds with PfGluPho inh | 39% of 820 active | inhibition, % at 20 µM;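 active means average inhibition reaching 50% or more with the compound at 20 µM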;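 further: resorufin red fluorescence formed as diaphorase reduces resazurin using NADPH; 0% = DMSO with enzyme and 100% = DMSO without enzyme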
Diaph ctr 30uM: counter-screen for P. falciparum G6PD inhibitors: diaphorase inhibitors, oxidizers; shares compounds with PfGluPho inh; Diaphorase/resazurin coupled assay, resorufin fluorescence, 30 uM NADPH; inhibition, % at 20 µM; 29% of 820 active;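 active means inhibition averaging 50% or more, tested at 20 µM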;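 further: 0% = DMSO with enzyme and 100% = DMSO wells lacking diaphorase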
Active calls of the source: *; / = no result given. Sampled rows, rich in hits. Any-hit rate of the full collection: about 1.2%.

SMILES	HKDC1 inhibitor	G6PDH counter	Tb hexokinase	PfGluPho inh	Diaph inh CS	PfGluPho conf	others
Cc1c(C(=O)Nc2nnc(C(F)(F)F)s2)oc2ccccc12	-7	2	/	104*	8	71*	Diaph ctr 10uM=83*;Diaph ctr 30uM=68*
CC1CCN(C(=S)c2ccc(O)cc2)CC1	-5	1	-2	7	7	/
COc1ccc(CSC(=S)NNc2ccccc2)cc1	/	/	/	16	/	/
CCCCN1C(=O)C2ON(c3ccccc3C)C(c3ccco3)C2C1=O (stereo not drawn)	3	-4	10	73*	8	19
CC(C)N(C)C1=CC(=O)C(N(C)C(C)C)=CC1=O	4	/	/	67*	/	6
Cc1ccc2nsnc2c1NS(=O)(=O)c1c(C)ccc2nsnc12	-2	5	-7	-8	21	/
CCOc1ccccc1/C=N/NC(=O)Cc1csc(Nc2cccc(C(F)(F)F)c2)n1	1	2	-10	69*	38	7
C[C@H]1CN([C@@H](C)CO)S(=O)(=O)c2ccc(Br)cc2O[C@H]1CN(C)C(=O)c1cccc(F)c1	/	/	/	19	/	/
CC(NC(=O)/C(C#N)=C/c1ccco1)c1ccccc1 (stereo not drawn)	-4	/	-72	-5	/	/
C#CCN(C[C@@H]1[C@@H](OC(=O)NCC2CCCCC2)[C@@H](OC(=O)NCC2CCCCC2)Cn2c(=O)n(CCCCCC)c(=O)n21)S(=O)(=O)c1ccc(C)cc1	/	/	/	-20	/	/
O=C(Nc1cc(Cl)ccc1Cl)C1Cc2ccccc2O/C1=N\O (stereo not drawn)	-3	/	/	6	/	/
S=C(Nc1ccc(Cl)cc1)Nc1cccc2cnccc12	7	33	-7	75*	51*	-8
CCOC(=O)c1c2ccc(OCC(=O)NN)cc2n2ccccc12	17	43	0	47	64*	59*	Diaph ctr 10uM=61*;Diaph ctr 30uM=38
O=C(Nc1ccccc1)N(O)c1ccc(Cl)cc1	0	9	11	87*	15	35
CC(=O)Nc1cc(C(C)(C)C)c(O)c(C(C)(C)C)c1	-2	4	-7	81*	24	-8
COc1cc(/C=N/Nc2nncn2N)ccc1OCc1c(C)no[n+]1[O-]	3	/	-12	82*	/	63*	Diaph ctr 10uM=34;Diaph ctr 30uM=24
CN(CC(=O)Nc1ccc(Cl)c(Cl)c1)C(=O)C1CCC1	-3	/	/	75*	/	27
S=c1nc2[nH]c3ccccc3c2n[nH]1	-5	/	/	66*	/	10
CN(C)c1ccc(C=Nc2ccc(N(C)C)cc2)cc1	7	7	-26	66*	33	47
Cc1nc2ccc(Cl)cc2nc(C)/c1=N\O	2	33	0	60*	58*	11
Clc1cccc(Nc2ncnc3c2cnn3-c2ccccc2)c1	-1	-7	/	83*	1	-9
Cc1ccc2nc3c(c(Nc4cccc(O)c4)c2c1)CCC3	8	/	/	15	/	/
COc1ccc(C(CNS(=O)(=O)c2ccc(NC(C)=O)c(OC)c2)N2CCCCC2)cc1 (stereo not drawn)	-8	/	/	5	/	/
COc1ccc(OC)c(CCNC(=O)Cn2nc(C)c3c(C)n(-c4ccccc4)nc3c2=O)c1	0	/	/	-24	/	/
CCOC(=O)CCN(C(=S)Nc1ccccc1)C1CCCCC1	-9	/	/	-1	/	/
SMILES	HKDC1 inhibitor	G6PDH counter	Tb hexokinase	PfGluPho inh	Diaph inh CS	PfGluPho conf	others
Cc1ccc(NC(=O)NC(=O)CN2CCC(C(N)=O)CC2)c(C)c1	-6	/	/	-8	/	/
NS(=O)(=O)c1cccnc1Nc1ccc(Cl)c(Cl)c1	1	4	-5	9	15	/
CCOc1ccc2nc(N3C(=O)CNC3=S)sc2c1	-1	/	-8	5	/	/
O=C(N/N=C/c1ccc(N2CCOCC2)o1)c1cccc([N+](=O)[O-])c1	17	8	-11	70*	76*	-21
COc1cc(N)c2ncccc2c1Cl	12	/	/	60*	/	73*	Diaph ctr 10uM=22;Diaph ctr 30uM=23
O=C(O)/C=C\c1cc2c(cc1[N+](=O)[O-])OCO2	-7	/	-14	-3	/	/
O=c1cc2oc3cc(O)c(O)cc3c(-c3ccccc3O)c-2cc1O	31	/	2	13	/	/
CC1CCCCC12NC(=O)N(CC(=O)Nc1sccc1C(N)=O)C2=O (stereo not drawn)	-6	/	/	-2	/	/
OCCCNc1c2c(nc3cc(-c4ccc(Cl)cc4)nn13)CCC2	-3	6	5	70*	33	45
COc1ccccc1N=Cc1c(C)[nH]n(-c2ccc(C)cc2C)c1=O	1	10	-10	14	20	/
O=C(CSc1nnc(-c2ccncc2)o1)Nc1cc(Cl)ccc1C(=O)O	-1	/	/	60*	/	28
COc1cccc(-c2c(C(=O)N/N=C/c3ccc(C)o3)nnn2-c2nonc2N)c1	0	/	/	66*	/	56*	Diaph ctr 10uM=27;Diaph ctr 30uM=19
O=C(N/N=C/c1ccc(Cl)cc1)Nc1ccccc1	2	1	0	3	14	/
COc1cccc(-c2ccc3c(c2)O[C@H](CN(C)C(=O)c2ccccc2F)[C@H](C)CN([C@H](C)CO)S3(=O)=O)c1	/	/	/	-2	/	/
CCc1ccc(C#CC2=CC(=O)CC(C)(C)C2)cc1	/	/	/	12	/	/
O=C1CCC2c3[nH]c4ccccc4c3CCN12 (stereo not drawn)	/	/	/	3	/	/
Cc1cccc(-n2c(C)cc(C(=O)NC3CCCCC3)c2C)c1	-8	6	-10	45	7	/
Cc1cc(/C=C2/C(=N)N3C(=NC2=O)SN=C3S(C)(=O)=O)c(C)n1-c1ccccc1F	28	6	-1	-48	13	/
CCCc1nnc(NC(=O)c2cccc(OC)c2)s1	-3	8	-8	63*	-13	15
CC(C)Cn1c(N)c(C(=O)COC(=O)c2cc(-c3ccco3)nc3ccccc23)c(=O)n(C)c1=O	24	-14	-8	71*	20	4
COC(=O)c1c(-c2ccc(C(C)(C)C)cc2)csc1NC(=O)C1C2CCC(O2)C1C(=O)O (stereo not drawn)	-17	-4	4	70*	9	31
CCC(C)(C)c1nnc(NC(=O)c2cccc([N+](=O)[O-])c2)s1	-3	13	-2	116*	13	88*	Diaph ctr 10uM=93*;Diaph ctr 30uM=64*
Cc1cc(NC(=O)c2oc3ccccc3c2C)ccc1-n1cnnn1	19	10	5	111*	22	73*	Diaph ctr 10uM=72*;Diaph ctr 30uM=43
CC(C)OCCCNC(=O)c1ccccc1NC(=O)C1=CSCCO1	-4	/	/	-11	/	/
CC1(OC(=O)C2CCCC2)C(=O)C=C2C=C(c3ccsc3)N(CCCCO)C=C2C1=O (stereo not drawn)	19	/	-37	66*	/	36
COc1cc(/C=N/NC(=O)c2ccc(CN3C(=O)c4cccc5cccc3c45)cc2)cc(OC)c1O	5	/	-35	64*	/	43
